Publication PMC11931292 (Drug Design, Development and Therapy, 2025)

Experiments:
[1] = tested on: BCG within RAW264.7; experiment: Intracellular inhibition, CFU assay in infected RAW264.7 cells; type: cell-based; conditions: 0.047 μg/mL drug, 72 hours, BCG MOI 1
Procedure, shortened: (§1)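 RAW264.7 macrophages were seeded at 1×10⁶ cells/well in 12-well plates and infected at MOI 1, for 24 h with BCG or 4 h with H37Rv. Cells were exposed to 0.047 μg/mL free drug or nanoparticles with equivalent drug for 72 h, washed three times with PBS, and lysed 10 min in PBS with 0.03% SDS. Lysates were serially diluted in 7H9, plated on 7H11, and CFU counted after 21 days at 37°C (three replicates).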

[2] = tested on: H37Rv within RAW264.7; experiment: as above; type: cell-based, Mycobacterium tuberculosis; conditions: 0.047 μg/mL drug, 72 hours, H37Rv MOI 1
Procedure, shortened: as §1

[3] = Organ toxicity: H&E histology and serum biochemistry; type: in vivo, SD rats; conditions: fourth day after injection
Procedure, shortened: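 On day 4 after injection, animals were euthanised. Heart, kidneys, liver, lungs and spleen were excised, rinsed in saline to remove blood, fixed in 4% paraformaldehyde for 72 h, and stained with hematoxylin and eosin.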

[4] = In vitro drug release; type: physicochemical; conditions: within 9 hours
[5] = Pharmacokinetics study, single intravenous injection; type: in vivo, Sprague-Dawley (SD) rats; conditions: SD rats, single i.v. 10 mg/kg
Procedure, shortened: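 Male SD rats (180–220 g) were randomised to free drug or one of two nanoparticle formulations and anaesthetised with i.p. 2% sodium pentobarbital (3mg/100g). Each got a single i.v. dose of 10 mg/kg drug-equivalent. Blood was drawn by orbital bleeding at set times. Plasma was deproteinised with acetonitrile and centrifuged, and the supernatant was assayed by HPLC (C18, 30°C, 335 nm). Cmax, Tmax, t1/2, MRT and AUC0–∞ were derived.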

For CO[C@H]1/C=C/O[C@@]2(C)Oc3c(C)c(O)c4c(O)c(c(/C=N/N5CCN(C6CCCC6)CC5)c(O)c4c3C2=O)NC(=O)/C(C)=C\C=C\[C@H](C)[C@H](O)[C@@H](C)[C@@H](O)[C@@H](C)[C@H](OC(C)=O)[C@@H]1C [RPT, Rifapentine], the “Intracellular antibacterial activity (CFU)” value [1] was “exhibited inhibitory effects”, the “Intracellular antibacterial activity (CFU)” value [2] was “exhibited inhibitory effects” and the “H&E histology of heart, spleen, liver, lungs and kidneys” value [3] was “no discernible abnormalities”. For the same molecule, the “Cumulative release (initial burst release)” value [4] was “approximately 90.73%” and the “Time the drug persisted in the system” value [5] was 2 days.
